Measurements as given in ChEMBL document CHEMBL2429740, “The synthesis and SAR study of phenylalanine-derived (Z)-5-arylmethylidene rhodanines as anti-methicillin-resistant Staphylococcus aureus (MRSA) compounds” (2013).
Converted amounts (≈) assume the structure as drawn.

Legend:
Assay type in all cases: functional
[1] = test system: Staphylococcus aureus; experiment: Antibacterial activity against methicillin-resistant Staphylococcus aureus CA ATCC BAA-1680 by microdilution technique
[2] = test system: Staphylococcus aureus; experiment: Antibacterial activity against methicillin-resistant Staphylococcus aureus ATCC 700787 by microdilution technique
[3] = test system: Staphylococcus aureus; experiment: Antibacterial activity against methicillin-resistant Staphylococcus aureus ATCC BAA-39 by microdilution technique
[4] = test system: Staphylococcus aureus; experiment: Antibacterial activity against methicillin-resistant Staphylococcus aureus ATCC 700698 by microdilution technique
[5] = test system: Staphylococcus aureus; experiment: Antibacterial activity against methicillin-resistant Staphylococcus aureus ATCC 34404 by microdilution technique
[6] = test system: Staphylococcus aureus; experiment: Antibacterial activity against methicillin-resistant Staphylococcus aureus ST239 HS770 by microdilution technique
[7] = test system: Staphylococcus aureus; experiment: Ratio of MIC for methicillin-resistant Staphylococcus aureus ST239 HS770 in absence of 10% FBS to MIC for methicillin-resistant Staphylococcus aureus ST239 HS770 in presence of 10% FBS
Outline: (§1)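 MIC determined by the same turbidity-based microdilution method, once in standard medium and once in medium with 10% fetal serum added, to probe serum protein binding. The ratio is the MIC without serum over the MIC with serum, for each strain.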

[8] = test system: Staphylococcus aureus; experiment: Ratio of MIC for methicillin-resistant Staphylococcus aureus ATCC 34404 in absence of 10% FBS to MIC for methicillin-resistant Staphylococcus aureus ATCC 34404 in presence of 10% FBS; outline: as §1
[9] = test system: Staphylococcus aureus; experiment: Ratio of MIC for methicillin-resistant Staphylococcus aureus ATCC 700698 in absence of 10% FBS to MIC for methicillin-resistant Staphylococcus aureus ATCC 700698 in presence of 10% FBS; outline: as §1
[10] = test system: Staphylococcus aureus; experiment: Ratio of MIC for methicillin-resistant Staphylococcus aureus ATCC 700787 in absence of 10% FBS to MIC for methicillin-resistant Staphylococcus aureus ATCC 700787 in presence of 10% FBS; outline: as §1
[11] = test system: Staphylococcus aureus; experiment: Ratio of MIC for methicillin-resistant Staphylococcus aureus ATCC BAA-39 in absence of 10% FBS to MIC for methicillin-resistant Staphylococcus aureus ATCC BAA-39 in presence of 10% FBS; outline: as §1
[12] = test system: Staphylococcus aureus; experiment: Ratio of MIC for methicillin-resistant Staphylococcus aureus CA ATCC BAA-1680 in absence of 10% FBS to MIC for methicillin-resistant Staphylococcus aureus CA ATCC BAA-1680 in presence of 10% FBS; outline: as §1

SMILES	MIC [1] [µg/mL]	MIC [2] [µg/mL]	MIC [3] [µg/mL]	MIC [4] [µg/mL]	MIC [5] [µg/mL]	MIC [6] [µg/mL]	Ratio [7]	Ratio [8]	Ratio [9]	Ratio [10]	Ratio [11]	Ratio [12]
O=C(O)[C@H](Cc1ccccc1)N1C(=O)/C(=C/c2ccccc2Oc2ccccc2)SC1=S	1.95 (≈ 4.22 µM)	1.95 (≈ 4.22 µM)	3.9 (≈ 8.45 µM)	1.95 (≈ 4.22 µM)	1.95 (≈ 4.22 µM)							
O=C(O)[C@H](Cc1ccccc1)N1C(=O)/C(=C/c2ccc(Oc3ccccc3)cc2)SC1=S	1.95 (≈ 4.22 µM)	7.8 (≈ 16.9 µM)	3.9 (≈ 8.45 µM)	1.95 (≈ 4.22 µM)	1.95 (≈ 4.22 µM)	7.8 (≈ 16.9 µM)						
O=C(O)[C@H](Cc1ccccc1)N1C(=O)/C(=C/c2cccc(Oc3cccc(Cl)c3)c2)SC1=S	15.6 (≈ 31.5 µM)	15.6 (≈ 31.5 µM)	15.6 (≈ 31.5 µM)	15.6 (≈ 31.5 µM)	15.6 (≈ 31.5 µM)							
O=C(O)[C@H](Cc1ccccc1)N1C(=O)/C(=C/c2cccc(Oc3cccc(F)c3)c2)SC1=S	31.2 (≈ 65.2 µM)	31.2 (≈ 65.2 µM)	15.6 (≈ 32.5 µM)	15.6 (≈ 32.5 µM)	15.6 (≈ 32.5 µM)							
COc1ccc(Oc2cccc(/C=C3\SC(=S)N([C@@H](Cc4ccccc4)C(=O)O)C3=O)c2)cc1	15.6 (≈ 31.7 µM)	7.8 (≈ 15.9 µM)	7.8 (≈ 15.9 µM)	7.8 (≈ 15.9 µM)	7.8 (≈ 15.9 µM)							
O=C(O)[C@H](Cc1ccccc1)N1C(=O)/C(=C/c2cccc(Oc3ccc(Cl)cc3)c2)SC1=S	15.6 (≈ 31.5 µM)	15.6 (≈ 31.5 µM)	7.8 (≈ 15.7 µM)	7.8 (≈ 15.7 µM)	7.8 (≈ 15.7 µM)							
O=C(O)[C@H](Cc1ccccc1)N1C(=O)/C(=C/c2cccc(Oc3ccc(F)cc3)c2)SC1=S	7.8 (≈ 16.3 µM)	7.8 (≈ 16.3 µM)	7.8 (≈ 16.3 µM)	7.8 (≈ 16.3 µM)	7.8 (≈ 16.3 µM)							
O=C(O)[C@H](Cc1ccccc1)N1C(=O)/C(=C/c2cccc(Oc3ccc(Cl)c(Cl)c3)c2)SC1=S	1.95 (≈ 3.68 µM)	3.9 (≈ 7.35 µM)	1.95 (≈ 3.68 µM)	1.95 (≈ 3.68 µM)	0.98 (≈ 1.85 µM)		2	2	2	2	2	2
O=C(O)[C@H](Cc1ccccc1)N1C(=O)/C(=C/c2cccc(Cc3ccccc3)c2)SC1=S	1.95 (≈ 4.24 µM)	3.9 (≈ 8.49 µM)	1.95 (≈ 4.24 µM)	3.9 (≈ 8.49 µM)	1.95 (≈ 4.24 µM)							
O=C(c1ccccc1)c1cccc(/C=C2\SC(=S)N([C@@H](Cc3ccccc3)C(=O)O)C2=O)c1	3.9 (≈ 8.24 µM)	7.8 (≈ 16.5 µM)	3.9 (≈ 8.24 µM)	7.8 (≈ 16.5 µM)	3.9 (≈ 8.24 µM)							
O=C(O)[C@H](Cc1ccccc1)N1C(=O)/C(=C/c2cccc(-c3ccccc3)c2)SC1=S	1.95 (≈ 4.38 µM)	1.95 (≈ 4.38 µM)	0.98 (≈ 2.2 µM)	1.95 (≈ 4.38 µM)	0.98 (≈ 2.2 µM)	1.95 (≈ 4.38 µM)	2	2	2	2	2	2
O=C(O)[C@H](Cc1ccccc1)N1C(=O)/C(=C/c2cccc(OCc3ccccc3)c2)SC1=S	1.95 (≈ 4.1 µM)	3.9 (≈ 8.2 µM)	1.95 (≈ 4.1 µM)	3.9 (≈ 8.2 µM)	1.95 (≈ 4.1 µM)	1.95 (≈ 4.1 µM)						
O=C(O)[C@@H](Cc1ccccc1)N1C(=O)/C(=C/c2cccc(Oc3ccccc3)c2)SC1=S	1.95 (≈ 4.22 µM)	3.9 (≈ 8.45 µM)	3.9 (≈ 8.45 µM)	1.95 (≈ 4.22 µM)	3.9 (≈ 8.45 µM)	3.9 (≈ 8.45 µM)						
O=C(O)[C@@H](Cc1ccccc1)N1C(=O)/C(=C/c2cccc(Oc3cccc(Cl)c3)c2)SC1=S	1.95 (≈ 3.93 µM)	3.9 (≈ 7.86 µM)	1.95 (≈ 3.93 µM)	3.9 (≈ 7.86 µM)	0.98 (≈ 1.98 µM)	1.95 (≈ 3.93 µM)	2	2	2	2	2	2
O=C(O)[C@@H](Cc1ccccc1)N1C(=O)/C(=C/c2cccc(Oc3ccc(Cl)cc3)c2)SC1=S	1.95 (≈ 3.93 µM)	3.9 (≈ 7.86 µM)	1.95 (≈ 3.93 µM)	3.9 (≈ 7.86 µM)	1.95 (≈ 3.93 µM)	1.95 (≈ 3.93 µM)						
